According to publication PMC3652433 (MedChemComm, 2013):

Assays:
hMOR = hMOR (Homo sapiens, UniProt P35372); type: cell-based; conditions: hMOR-CHO cells with Gqi5; data not shown
CCR5 [1] = biological target: CCR5 (Homo sapiens, UniProt P51681); assay: Ca2+ flux assay in Gqi5 transfected CCR5-MOLT-4 cells; type: cell-based; conditions: for Potency decrease in RANTES induced Ca2+ flux inhibition compared to maraviroc: relative to maraviroc
HIV-1SF162 = type: cell-based; conditions: human astrocytes
In short: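 Human astrocytes infected with R5 HIV-1SF162; infection assessed by a luciferase-based read-out of relative Tat protein expression at 18 h post-infection. Dose–response was run per compound first. Fixed levels: test compound 100 nM, CCR5 antagonist reference 100 nM, opioid antagonist reference 1.5 μM. Values are […] ± SEM of three independent experiments; statistics vs uninfected control cells.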

astroglial cells = assay: Viability of astroglial cells, dual fluorescence labeling with AOPI; type: cell-based, human; conditions: 100 nM, data not shown
CCR5 [2] = biological target: CCR5 (Macaca mulatta, UniProt P61813); assay: CCR5 competitive radioligand binding assay; set-up: species or system rhesus macaque; conditions: relative to maraviroc
[3] = 100 nM, R5 HIV-1SF162, 18 h post-infection

CCR5 (Homo sapiens, UniProt P51681), sequence (P51681 whole entry): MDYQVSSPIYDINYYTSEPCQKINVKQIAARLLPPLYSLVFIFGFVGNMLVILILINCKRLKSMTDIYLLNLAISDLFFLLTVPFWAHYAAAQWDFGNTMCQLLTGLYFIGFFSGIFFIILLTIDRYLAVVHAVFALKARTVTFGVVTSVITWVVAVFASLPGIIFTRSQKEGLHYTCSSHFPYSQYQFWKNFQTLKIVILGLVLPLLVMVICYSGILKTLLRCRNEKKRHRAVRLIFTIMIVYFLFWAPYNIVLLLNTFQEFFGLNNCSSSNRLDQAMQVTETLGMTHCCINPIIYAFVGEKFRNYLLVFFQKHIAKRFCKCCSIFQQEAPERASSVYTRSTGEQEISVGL
hMOR, sequence (P35372 whole entry): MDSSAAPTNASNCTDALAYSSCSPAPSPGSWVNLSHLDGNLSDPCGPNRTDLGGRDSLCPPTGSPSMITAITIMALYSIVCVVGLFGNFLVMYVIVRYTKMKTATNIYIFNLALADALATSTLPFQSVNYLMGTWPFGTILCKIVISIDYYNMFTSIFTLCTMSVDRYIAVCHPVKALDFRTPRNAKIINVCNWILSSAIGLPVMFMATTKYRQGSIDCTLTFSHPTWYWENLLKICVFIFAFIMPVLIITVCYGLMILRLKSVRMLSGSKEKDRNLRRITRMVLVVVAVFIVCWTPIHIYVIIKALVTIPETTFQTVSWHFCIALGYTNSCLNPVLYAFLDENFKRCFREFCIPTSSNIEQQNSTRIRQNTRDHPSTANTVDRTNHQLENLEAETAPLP

Row | Molecule | MOR agonism in Ca2+ mobilization assay (hMOR) | Potency decrease in RANTES induced Ca2+ flux inhibition compared to maraviroc (CCR5 [1]) | Effect on viral entry / Tat expression (HIV-1SF162; [3]) | further results
1 | Cc1nnc(C(C)C)n1C1CC2CCC(C1)N2CC[C@H](NC(=O)C1CCC(F)(F)CC1)c1ccc(NC(=O)COCC(=O)NCCCCCCCNC(=O)COCC(=O)N[C@@H]2CC[C@@]3(O)[C@H]4Cc5ccc(O)c6c5[C@@]3(CCN4CC3CC3)[C@H]2O6)cc1 (some centres unmarked) [compound 1] | No agonism was observed | approximately 60 fold | significantly effective in inhibiting viral entry | CCR5 agonism in Ca2+ assay (CCR5 [1]; CCR5-MOLT-4 cells with Gqi5, data not shown): no CCR5 agonism was detected; Decrease in Tat expression compared to maraviroc alone (HIV-1SF162; 100 nM, vs maraviroc 100 nM): at least a two-fold decrease in Tat expression; Effect on viability of astroglial cells (astroglial cells): did not affect the viability of astroglial cells
2 | CNC(=O)COCC(=O)NCCCCCCCNC(=O)COCC(=O)N[C@@H]1CC[C@@]2(O)[C@H]3Cc4ccc(O)c5c4[C@@]2(CCN3CC2CC2)[C@H]1O5 [compound 2] | No agonism was observed |  |  | 
3 | CNC(=O)COCC(=O)NCCCCCCCNC(=O)COCC(=O)Nc1ccc([C@H](CCN2C3CCC2CC(n2c(C)nnc2C(C)C)C3)NC(=O)C2CCC(F)(F)CC2)cc1 (some centres unmarked) [compound 3] |  | ~300 fold |  | 
4 | Cc1nnc(C(C)C)n1C1CC2CCC(C1)N2CC[C@H](NC(=O)C1CCC(F)(F)CC1)c1ccc(N)cc1 (some centres unmarked) [compound 4] |  |  |  | Decrease in CCR5 binding affinity compared to maraviroc (CCR5 [2]): approximately 65 fold
5 | O=C1CC[C@@]2(O)[C@H]3Cc4ccc(O)c5c4[C@@]2(CCN3CC2CC2)[C@H]1O5 [naltrexone, reference compound] |  |  |  | Effect on Tat production (HIV-1SF162; 1.5 μM, R5 HIV-1SF162, 18 h post-infection): did not show significant effect on Tat production
6 | maraviroc [reference compound] |  |  | considerably inhibited viral entry | 
